Source: PubChem
Shown are actives, neighbours in structure and some others; about 2.2% of the full set was active somewhere.
C2C12 statin: suppressors of simvastatin-induced myotoxicity in C2C12 myotubes. ATP luminescence, 48 h; scaled: DMSO 0, geranylgeraniol control 100. rescue of ATP level, % at 7.49 µM. actives 0.78% (n = 330,000);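 active = mean ATP rescue above about 67%, or every replicate alone reaching that limit, limit read from the data, passing the limit was not always enough; inconclusive = no clear call, values can overlap the other calls; inactive = mean under the limit and some replicate under it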;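 also: myotubes were challenged with 10 µM simvastatin during compound exposure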
DENV2 CPE: protects cells from dengue virus 2 cytopathic effect; DENV2-infected cells, cytopathic effect rescue, plate reader; CPE inhibition, % at 9.99 µM; actives 1.7% (n = 350,000); in the data active = CPE inhibition above about 20%, passing the limit was not always enough; inconclusive = no clear call, values can overlap the other calls; tested in BHK-21 cells
E-selectin induc: induces E-selectin expression in human endothelial cells. P16581. HUVEC E-selectin immunofluorescence imaging; normalized: neutral wells 0, TNF-alpha wells 100. activation, % at 7.58 µM. actives 0.37% (n = 260,000). AID 686992;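 active = mean E-selectin-positive cell signal at least 10% of the positive control, reached in at least 60% of replicates, without over 20% cell loss; inconclusive = no rule given, readout overlaps actives, possibly toxicity-flagged; inactive = the rest, including those meeting only one limit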
Target sequence (P16581 whole entry, looked up): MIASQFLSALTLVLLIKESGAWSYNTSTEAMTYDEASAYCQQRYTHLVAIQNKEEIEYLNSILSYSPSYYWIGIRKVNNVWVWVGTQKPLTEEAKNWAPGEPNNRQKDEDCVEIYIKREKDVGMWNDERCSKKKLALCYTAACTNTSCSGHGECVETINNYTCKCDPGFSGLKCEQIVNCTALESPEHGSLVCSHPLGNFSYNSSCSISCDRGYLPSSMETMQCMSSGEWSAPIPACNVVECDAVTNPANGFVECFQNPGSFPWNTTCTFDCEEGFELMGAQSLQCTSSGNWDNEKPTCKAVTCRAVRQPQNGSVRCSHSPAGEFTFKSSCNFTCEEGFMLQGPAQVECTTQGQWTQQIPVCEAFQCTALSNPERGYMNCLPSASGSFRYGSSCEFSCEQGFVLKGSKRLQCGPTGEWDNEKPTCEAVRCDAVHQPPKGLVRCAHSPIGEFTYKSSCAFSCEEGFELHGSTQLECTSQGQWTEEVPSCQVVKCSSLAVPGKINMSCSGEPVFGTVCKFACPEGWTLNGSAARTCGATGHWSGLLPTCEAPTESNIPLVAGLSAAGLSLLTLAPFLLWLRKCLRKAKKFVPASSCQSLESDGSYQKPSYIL
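Material: HUVEC primary endothelial cells; Amount: 3,000 cells per well; Dosing: single concentration; Medium: EGM-2 growth medium on 0.1% gelatin-coated wells; Read-out basis: percent E-selectin-positive cells; Signal: immunofluorescence imaging; Control set: TNF-alpha, DMSO.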
Each line names hits and unclear results; the compound was inactive in the other large screens.

C[C@H](CO)N1C[C@H](C)[C@H](CN(C)C(=O)CCCN(C)C)OCCCC[C@H](C)Oc2ccc(NS(=O)(=O)c3ccc(Cl)cc3)cc2C1=O	DENV2 CPE 41 (no result: C2C12 statin)
CNC[C@@H]1Oc2c(NS(=O)(=O)c3cccs3)cccc2C(=O)N([C@@H](C)CO)C[C@H]1C	none
C[C@H]1CN([C@@H](C)CO)C(=O)CCCn2cc(nn2)CO[C@H]1CN(C)Cc1ccc(O)cc1	none
O=S(=O)(c1ccc(=S)[nH]c1)N1CCCCC1	none (no result: E-selectin induc)
c1cc2cc(-c3c(-c4ccc5c(c4)OCO5)noc3-c3ccsc3)ccc2[nH]1	C2C12 statin 126, DENV2 CPE 120
N#C[C@H]1[C@@H](c2ccccc2-c2cccc(F)c2)[C@H](CO)N1C(=O)C1CCC1	none (no result: C2C12 statin)
C[C@H]1CN([C@@H](C)CO)C(=O)c2cccc(NC(=O)Nc3ccc4c(c3)OCO4)c2O[C@H]1CN(C)Cc1ccccc1	none
CC(C)NC(=O)N(C)C[C@@H]1Oc2c(NC(=O)c3ccc(-c4nccs4)cc3)cccc2C(=O)N([C@@H](C)CO)C[C@H]1C	E-selectin induc 52.1 (no result: C2C12 statin)
C[C@@H]1CN([C@@H](C)CO)C(=O)c2cc(NS(=O)(=O)c3ccc(Cl)cc3)ccc2O[C@@H](C)CCCCO[C@H]1CN(C)C(=O)Nc1cccc2ccccc12	none (no result: E-selectin induc)
C[C@H]1CN([C@@H](C)CO)C(=O)c2cc(C#Cc3ccccc3F)cnc2O[C@H]1CN(C)C(=O)C1CCCCC1	none (no result: DENV2 CPE)
CCCC#Cc1cnc2c(c1)C(=O)N([C@@H](C)CO)C[C@H](C)[C@H](CN(C)C(=O)c1cccc(F)c1)O2	DENV2 CPE 27
C[C@@H]1CN([C@@H](C)CO)C(=O)CCCn2nncc2CO[C@@H]1CN(C)Cc1ccncc1	none (no result: DENV2 CPE)
CO[C@@H](CN(C)S(=O)(=O)c1cn(C)cn1)[C@H](C)CN(C(=O)Nc1ccc(F)cc1)[C@H](C)CO	none
COc1cc(S(=O)(=O)N2CCOCC2)ccc1NC(=O)COC(=O)/C=C/c1cc(OC)c(OC)c(OC)c1	none (no result: C2C12 statin)
CNC[C@@H]1Oc2ccc(NC(=O)NC3CCCCC3)cc2CC(=O)N([C@H](C)CO)C[C@@H]1C	none
O=C(NCC(c1cccs1)N1CCOCC1)C1CCN(S(=O)(=O)c2ccccc2C(F)(F)F)CC1 (centres undefined)	DENV2 CPE 61 (no result: C2C12 statin)
C[C@@H]1CN([C@@H](C)CO)C(=O)c2cc(NC(=O)Nc3ccc(F)cc3)ccc2O[C@H]1CN(C)Cc1ccncc1	none
N#C[C@@H]1[C@H](c2ccccc2C2=CCCC2)[C@@H](CO)N1C(=O)C1CC1	none (no result: C2C12 statin)
Cc1ccc(S(=O)(=O)N(C)C[C@@H]2OCCCC[C@@H](C)Oc3ccc(NC(=O)CCCN(C)C)cc3C(=O)N([C@H](C)CO)C[C@H]2C)cc1	none (no result: C2C12 statin, E-selectin induc)
C[C@@H]1CN([C@H](C)CO)C(=O)c2cc(NC(=O)Cc3cn(C)c4ccccc34)ccc2O[C@H]1CN(C)Cc1ccc(-c2ccccc2)cc1	C2C12 statin 68.4
COCC(=O)N(C)C[C@@H]1Oc2ncc(C#CCC3CCCC3)cc2C(=O)N([C@H](C)CO)C[C@@H]1C	none
CCCN(C)C[C@H]1Oc2ncc(-c3ccccc3F)cc2C(=O)N([C@@H](C)CO)C[C@@H]1C	none
CO[C@H]1CN(C)C(=O)c2cc(NC(=O)Nc3cc(F)ccc3F)ccc2OC[C@H](C)N(C(=O)c2ccccn2)C[C@@H]1C	none
Cc1noc(C)c1NC(=O)Nc1cccc2c1O[C@H](CN(C)Cc1ccc(C(=O)O)cc1)[C@H](C)CN([C@@H](C)CO)C2=O	DENV2 CPE 26.3 (no result: E-selectin induc)
COc1ccc(NC(=O)N(C)C[C@H]2Oc3c(NS(=O)(=O)c4cccs4)cccc3C(=O)N([C@@H](C)CO)C[C@H]2C)cc1	C2C12 statin 88
CCCc1cc(=O)[nH]c(NCCc2ccccc2)n1	none
Cc1ccc(Sc2c(O)c3ccccc3n(C)c2=O)cc1	none
CC1=Nn2c(nc3sc4c(c3c2=O)CCCC4)SC1	none (no result: C2C12 statin, DENV2 CPE)
CC(C)c1onc(C(=O)N2CCN(Cc3ccccc3)CC2)c1[N+](=O)[O-]	DENV2 CPE 168.1 (no result: E-selectin induc)
N#CC[C@H](c1ccccc1)N1CCN(Cc2ccccc2)CCC1=O	DENV2 CPE 60.1 (no result: E-selectin induc)
O=C(C[C@H]1C[C@H]2c3cc(NC(=O)CC4CC4)ccc3O[C@H]2[C@H](CO)O1)NCc1ccncc1	none
COc1ccc(NC(=O)Nc2ccc3c(c2)C(=O)N([C@H](C)CO)C[C@@H](C)[C@@H](CN(C)Cc2ccncc2)O3)cc1	none
CC1CCCN(CCCOc2ccc(Br)cc2Cl)C1 (centres undefined)	DENV2 CPE 34 (no result: C2C12 statin)
CO[C@@H]1CN(C)C(=O)c2cc(NC(=O)CC(F)(F)F)ccc2OC[C@H](C)N(C(=O)c2ccccc2F)C[C@@H]1C	none (no result: C2C12 statin)
Cc1noc(C)c1NC(=O)Nc1cccc2c1O[C@H](CN(C)Cc1ccc3c(c1)OCO3)[C@@H](C)CN([C@@H](C)CO)C2=O	DENV2 CPE 21.5
CN1c2ccc(-c3cccc(F)c3)cc2[C@@H]2[C@@H](CCN2C(=O)C2CCC2)[C@@H]1CO	none (no result: C2C12 statin)
CN(C)CCCN1C(=O)[C@@]2(Cc3ccccc31)c1ccccc1C(=O)N(Cc1ccccc1C(F)(F)F)[C@H]2c1ccc(CO)cc1	none (no result: C2C12 statin, E-selectin induc)
Cc1noc(C)c1S(=O)(=O)N(C)C[C@H]1Oc2ccc(NS(=O)(=O)c3ccc(F)cc3)cc2CC(=O)N([C@H](C)CO)C[C@H]1C	none
